Test results: ChEMBL document CHEMBL4346686, “Discovery and biological evaluation of novel androgen receptor antagonist for castration-resistant prostate cancer” (Eur J Med Chem, 2019); call rule not given here

How the values were obtained:
[1] = Cmax in Sprague-Dawley rat at 30 mg/kg, po measured at 0.5 hrs by LC-MS/MS analysis; assay type: ADME, organism-based; design: dose 30 mg/kg, route oral; conditions: in vivo
In short: (§1)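 Male SD rats (N = 3), single oral 30 mg/kg in PEG200/DMA (9:1, v/v). Blood from retrobulbar vein at 0–24 h; heparinized plasma, protein precipitation with methanol, LC-MS/MS quantitation; parameters by non-compartmental analysis.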

[2] = AUC (0 to t) in Sprague-Dawley rat at 30 mg/kg, po measured upto 24 hrs by LC-MS/MS analysis; assay type: ADME, organism-based; design: time < 24 hr, dose 30 mg/kg, route oral; conditions: in vivo
PC-3 = assay: Antiproliferative activity against human PC3 cells assessed as reduction in cell viability incubated for 6 days by CCK8 assay; assay type: functional, cell-based; conditions: PC-3, 144 h
In short: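 Cells seeded (2×10^4 per well for VCaP, 1–3×10^3 for the others) and compound added after 24 h as a 9-point, 3-fold serial dilution. Exposure 6 days, then CCK-8 for 1–4 h and absorbance at 450 nm. IC50 from curve fit, mean of at least two independent experiments run in duplicate.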

VCaP = assay: Antitumor activity against human VCaP cells xenografted in BALB/c nude mouse assessed as inhibition of tumor growth at 30 mg/kg, po qd administered for 40 days relative to control; assay type: functional; conditions: Mus musculus, VCaP, po, 960 h; read-out: TGI
In short: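 Male BALB/c nude mice, 5 weeks old, s.c. 1 × 10^7 VCaP cells in DMEM/Matrigel (1:1). Castrated under Nembutal at 150–200 mm3 and randomized (n = 8–10). Once tumors regrew to 200–350 mm3, oral 30 mg/kg qd for 40 days. TGI = [1 − (T − T0)/(C − C0)] × 100 from mean tumor volumes on first and last treatment days.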

[3] = molecular target: T1, Androgen receptor (Homo sapiens) (UniProt P10275); assay: Potency index, ratio of IC50 for enzalutamide to IC50 for compound for competitive displacement of [3H]R1881 from human AR expressed in LNCaP cells incubated for 24 hrs by scintillation counting method based radioligand competitive binding assay; assay type: cell-based
T1 sequence (whole entry): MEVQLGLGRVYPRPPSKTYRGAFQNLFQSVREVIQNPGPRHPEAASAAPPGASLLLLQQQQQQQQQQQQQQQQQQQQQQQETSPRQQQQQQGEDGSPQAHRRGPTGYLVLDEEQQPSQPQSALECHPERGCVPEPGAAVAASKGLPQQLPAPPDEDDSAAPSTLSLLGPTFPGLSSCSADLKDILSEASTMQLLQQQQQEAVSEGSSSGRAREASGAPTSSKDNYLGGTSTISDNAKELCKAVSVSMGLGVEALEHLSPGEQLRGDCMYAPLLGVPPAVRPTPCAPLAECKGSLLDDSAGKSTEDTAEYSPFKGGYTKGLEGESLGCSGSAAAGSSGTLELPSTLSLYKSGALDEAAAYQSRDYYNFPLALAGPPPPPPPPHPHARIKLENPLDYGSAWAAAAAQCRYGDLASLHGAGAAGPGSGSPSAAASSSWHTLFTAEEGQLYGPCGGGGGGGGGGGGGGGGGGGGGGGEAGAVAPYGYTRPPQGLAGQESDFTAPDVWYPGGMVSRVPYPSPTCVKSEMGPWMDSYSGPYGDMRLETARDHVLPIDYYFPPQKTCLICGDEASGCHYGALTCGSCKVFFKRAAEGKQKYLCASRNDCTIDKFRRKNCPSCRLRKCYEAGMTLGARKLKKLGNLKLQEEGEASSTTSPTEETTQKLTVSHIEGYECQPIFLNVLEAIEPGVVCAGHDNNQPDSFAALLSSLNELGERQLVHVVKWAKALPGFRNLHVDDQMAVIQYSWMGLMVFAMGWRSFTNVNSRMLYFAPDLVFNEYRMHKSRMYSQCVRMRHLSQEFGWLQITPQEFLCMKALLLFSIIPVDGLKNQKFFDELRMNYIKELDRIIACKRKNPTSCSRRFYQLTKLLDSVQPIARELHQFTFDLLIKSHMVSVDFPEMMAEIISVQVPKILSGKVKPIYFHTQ

[4] = molecular target: T2, Steroid 17-alpha-hydroxylase/17,20 lyase (Homo sapiens, UniProt P05093); assay: Inhibition of C-myc/DDK tagged human CYP17A1 expressed in HEK293T cells assessed as reduction in formation of 17-OHP at 10 uM incubated for 30 mins by LC-MS/MS analysis; assay type: cell-based; conditions: 0.5 h, 10 µM
T2 sequence (P05093 whole entry): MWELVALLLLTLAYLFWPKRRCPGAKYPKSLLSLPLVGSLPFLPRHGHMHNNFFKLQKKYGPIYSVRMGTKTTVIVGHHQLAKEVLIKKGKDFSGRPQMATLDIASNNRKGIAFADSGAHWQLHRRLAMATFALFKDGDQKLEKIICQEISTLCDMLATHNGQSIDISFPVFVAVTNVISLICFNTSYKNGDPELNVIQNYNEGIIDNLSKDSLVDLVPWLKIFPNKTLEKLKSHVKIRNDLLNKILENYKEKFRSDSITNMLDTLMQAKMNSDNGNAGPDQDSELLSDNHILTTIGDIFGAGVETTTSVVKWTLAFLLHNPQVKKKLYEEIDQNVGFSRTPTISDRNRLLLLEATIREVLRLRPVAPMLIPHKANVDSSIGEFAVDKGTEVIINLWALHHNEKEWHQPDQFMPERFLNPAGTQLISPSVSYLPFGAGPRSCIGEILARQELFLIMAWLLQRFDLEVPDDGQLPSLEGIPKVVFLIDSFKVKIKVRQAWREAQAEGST
In short: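 CYP17A1 activity measured as 17α-hydroxyprogesterone formation in 50 mM Tris pH 7.4, 5 mM MgCl2. Incubation 30 min at 37 °C, quenched with 20% trichloroacetic acid; product quantified by LC-MS/MS. Mean ± SD, n = 2.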

[5] = Tmax in Sprague-Dawley rat at 30 mg/kg, po measured upto 24 hrs by LC-MS/MS analysis; assay type: ADME, organism-based; conditions: in vivo; in short: as §1

For `Cc1ccc(-c2c(C)noc2C)cc1Nc1ccc(C#N)c(Cl)c1`, the Cmax [1] was 2320 ng/mL, the AUC(0-t) at 24 h [2] was 4040 ng·h/mL and the IC50 (PC-3) was 23.3 µM. For the same compound, the inhibition in vivo at 30 mg/kg (VCaP) was 44.7%, the Ratio IC50 [3] was 8 and the “inhibition (INH)” value [4] was “Not Active”. For the same compound, the Tmax [5] was 30 min.
